Screens: PubChem BioAssay, several laboratories
PvdQ inh: P. aeruginosa PvdQ acylase inhibition | purified PvdQ acylase, fluorescence plate reader | inhibition, % at 10 µM | 340,000 tested, 0.063% active | AID 488965; in the data active = inhibition above about 30%, passing the limit was not always enough
PHOSPHO1 block: blocks human PHOSPHO1 phosphatase activity; 290,000 tested, 1.1% active; recombinant PHOSPHO1, absorbance phosphatase assay; Q8TCT1; AID 1565; inhibition, % at 13.3 µM; in the data active = inhibition above about 60%
Target sequence (Q8TCT1 whole entry, looked up): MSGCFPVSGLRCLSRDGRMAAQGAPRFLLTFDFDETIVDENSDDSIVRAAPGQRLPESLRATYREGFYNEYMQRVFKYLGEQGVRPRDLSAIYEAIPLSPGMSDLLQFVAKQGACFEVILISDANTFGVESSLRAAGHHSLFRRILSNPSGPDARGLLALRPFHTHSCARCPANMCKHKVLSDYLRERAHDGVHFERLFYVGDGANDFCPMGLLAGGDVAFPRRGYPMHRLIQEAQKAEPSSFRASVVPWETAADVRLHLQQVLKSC
Yeast superoxide: yeast age-related superoxide inhibition as caloric restriction mimetic; S. cerevisiae aged cells, superoxide DHE fluorescence; active compounds read low; superoxide response (% of plate mean), % at 10 µM; 330,000 tested, 0.18% active; AID 2690;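 active = superoxide response under a set limit, about three screen SD below normal, cut at about 65% in these data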;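 note: yeast aged for seven days with compound at 30 °C before DHE staining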
IMP-1 inh-1: blocks Pseudomonas aeruginosa IMP-1 metallo-beta-lactamase. inhibition, % at 5.6 µM. 290,000 tested, 0.45% active. AID 1556. purified IMP-1, nitrocefin hydrolysis, epi-absorbance fluorescence;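 active = inhibition above the mean plus 3 SD of all compounds in the same screening run, cut at about 4.5% in these data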
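Assay system: purified IMP-1; Quantity: IMP-1 0.2 nM before substrate addition; Medium: HEPES buffer pH 7.1 with ZnSO4 and Brij 35; Incubation: 15 min enzyme–compound preincubation, then 25 min nitrocefin reaction, 25 °C; Signal: fluorescence quenching readout, ex 480/em 530 nm; Controls: DMSO with and without IMP-1; Repeats: singlicate testing.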
VIM-2 inhibitor: inhibitors of Pseudomonas aeruginosa VIM-2 metallo-beta-lactamase. purified VIM-2, nitrocefin hydrolysis, epi-absorbance fluorescence. inhibition, % at 5.6 µM. 290,000 tested, 0.89% active;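 active = inhibition above the mean of all tested compounds plus 3 SD, cutoff set per screening run, cut at about 7.5% in these data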;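 note: red hydrolysis product quenches plate fluorescence so inhibitors raise well fluorescence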
IMP-1 inh-2: selectivity counter-screen for VIM-2 inhibitors: IMP-1 metallo-beta-lactamase inhibitors | 1,300 tested, under 10 active | shares compounds with VIM-2 inhibitor | purified IMP-1, nitrocefin hydrolysis, epi-absorbance fluorescence | AID 1856 | inhibition, % at 5.6 µM; call rule not given here
VIM-2 FRET ctr: VIM-2 FRET inhibition, artifact counter-screen | shares compounds with VIM-2 inhibitor | AID 1857 | 1,300 tested, 23% active | inhibition, % at 5.6 µM | purified VIM-2, CCF2 FRET substrate hydrolysis;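 active = inhibition above the mean of all tested compounds plus 3 SD, cut at about 19% in these data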
TEM-1 counter: selectivity counter-screen for VIM-2 inhibitors: E. coli TEM-1 inhibitors | 1,300 tested, 3% active | AID 1866 | inhibition, % at 5.6 µM | Purified TEM-1, nitrocefin hydrolysis, epi-absorbance fluorescence | shares compounds with VIM-2 inhibitor;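 active = inhibition above that campaign's mean inhibition plus 3 SD, cut at about 0.46% in these data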
Target sequence (P62593 whole entry, looked up): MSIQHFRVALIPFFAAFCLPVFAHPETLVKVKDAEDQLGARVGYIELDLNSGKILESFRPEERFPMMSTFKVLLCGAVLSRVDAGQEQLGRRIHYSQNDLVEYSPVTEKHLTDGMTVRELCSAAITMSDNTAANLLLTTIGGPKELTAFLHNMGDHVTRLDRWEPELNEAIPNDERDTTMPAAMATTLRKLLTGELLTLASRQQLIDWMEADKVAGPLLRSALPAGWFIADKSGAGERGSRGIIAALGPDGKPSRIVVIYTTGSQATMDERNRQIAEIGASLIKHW
VIM-2 confirm 2: confirmation of P. aeruginosa VIM-2 metallo-beta-lactamase inhibitors; shares compounds with VIM-2 inhibitor; purified VIM-2, nitrocefin hydrolysis, epi-absorbance; inhibition, % at 5.6 µM; 1,300 tested, 96% active;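 active = inhibition of the VIM-2 beta-lactamase enzyme above about 11% from the earlier first-round screen, limit read from the data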
Numbers stand for hits; - = inactive; . = no result shown. A selection: hits, their analogues and other compounds. The true share with any hit is near 2.2%.

SMILES	PvdQ inh	PHOSPHO1 block	Yeast superoxide	IMP-1 inh-1	VIM-2 inhibitor	IMP-1 inh-2	VIM-2 FRET ctr	TEM-1 counter	VIM-2 confirm 2
Cc1cc(/C=c2\sc3nc4ccccc4n3c2=O)c(C)n1-c1ccc(C(=O)O)cc1	-	-	.	-	-	.	.	.	.
O=c1c2ccccc2nc(SCc2ccc([N+](=O)[O-])cc2)n1-c1ccc(Cl)cc1	-	-	-	-	-	.	.	.	.
COc1cccc2c1cc1c(=O)n(CC(=O)NCCCc3ccccc3)nc(C)n12	-	-	-	-	-	.	.	.	.
CCC(C)Nc1cc(C)c(C#N)c2nc3ccccc3n12 (configuration not stated)	-	-	-	-	28.0	-	-	-	37.5
c1cncc(-c2ccnc3ncnn23)c1	-	-	-	-	-	.	.	.	.
CC(C)=CCC12Oc3cc(O)ccc3C1(O)Oc1cc(O)c([C@H]3C=C(C)CC(c4ccc(O)cc4O)[C@H]3C(=O)c3ccc(O)cc3O)c(O)c1C2=O (some centres not stated)	.	.	-	.	.	.	.	.	.
COc1ccc(NC(=O)CN(c2ccc(F)cc2)S(=O)(=O)c2ccccc2)c(OC)c1	-	-	-	-	-	.	.	.	.
O=C(COc1ccc2c3c(c(=O)oc2c1)CCC3)NC1CCN(Cc2ccccc2)CC1	-	-	-	-	28	-	-	0.7	39
CCOC(=O)N1CCN(Cc2cc(=O)oc3cc4c(cc23)CCC4)CC1	-	-	-	-	-	.	.	.	.
CC(CC(=O)NC1CCCCC1)S(=O)(=O)c1ccc2c(c1)NC(=O)CO2 (configuration not stated)	-	-	-	-	-	.	.	.	.
Cc1c(OCC(=O)NCC(O)c2ccccc2)ccc2c3c(c(=O)oc12)CCC3 (configuration not stated)	-	-	-	-	20	-	-	-	28
Cc1c(Cl)c(-c2n[nH]c(=S)n2-c2ccc(F)cc2)nn1C	-	101	-	-	16	-	42	-	30
CCN=C1S/C(=C/c2ccc(-c3ccc(F)cc3)o2)C(=O)N1CC	-	-	-	-	-	.	.	.	.
Cc1cc(Nc2ccc(O)cc2)n2c(nc3ccccc32)c1C#N	-	-	-	-	-	.	.	.	.
Cc1ccc(NC(=O)CSc2nnc(C)n2-c2ccccc2)cc1	-	-	-	-	-	.	.	.	.
O=C(CSc1ccccc1F)NC(=O)c1ccccc1Br	-	.	-	.	.	.	.	.	.
CCc1ccc(Nc2cc(C)nc3nc(C)nn23)cc1	-	-	-	-	-	.	.	.	.
C=CC[n+]1ccn(-c2nc3ccccc3nc2[N-]S(=O)(=O)c2cccs2)c1	-	-	-	-	21.9	-	-	-	16.5
Cn1c(N)c(C(=O)CSc2nc(C3CC3)n(-c3ccccc3)n2)c(=O)n(C)c1=O	-	.	-	.	.	.	.	.	.
COc1cccc(C(=O)NC(=S)Nc2ccc(N3CCCC3)cc2)c1	-	-	-	-	-	.	.	.	.
CCCC(=O)Nc1nnc(SCC(=O)NCc2cccs2)s1	-	-	-	-	19.8	-	44.4	-	33.2
O=C(NCCO)c1nc(C(=O)c2ccccc2)c2ccccc2n1	-	.	-	.	.	.	.	.	.
CCC1CCCCN1CCCNC(=O)c1cc2c(=O)oc3ccc(C)cc3c2s1 (configuration not stated)	-	-	-	-	12.4	-	-	-	16.9
CC(=O)Nc1ccc(Nc2cc(N(C)C)c3nonc3c2[N+](=O)[O-])cc1	-	-	-	-	29.5	-	-	-	36.2
C[N+]1(CC(=O)NNc2c3ccccc3nc3ccccc23)CCOCC1	.	-	-	-	21	-	-	-	33
SMILES	PvdQ inh	PHOSPHO1 block	Yeast superoxide	IMP-1 inh-1	VIM-2 inhibitor	IMP-1 inh-2	VIM-2 FRET ctr	TEM-1 counter	VIM-2 confirm 2
COc1ccc(Cc2nnc(SC(C)C(=O)Nc3ccc(F)cc3Cl)o2)cc1 (configuration not stated)	-	.	-	.	.	.	.	.	.
Cc1c(OCC(=O)NCCCN2CCCC2=O)ccc2c3c(c(=O)oc12)CCCC3	-	-	-	-	12	-	-	-	21
O=C(CSc1nnc(NC(=O)Cc2ccccc2)s1)NCc1ccco1	-	-	-	-	-	.	.	.	.
C[C@@H]1CN([C@H](C)CO)C(=O)Cc2cc(NC(=O)Cn3cnnn3)ccc2O[C@@H]1CN(C)Cc1ccc(Cl)c(Cl)c1	-	.	-	.	.	.	.	.	.
O=C(COc1cc2oc(=O)c3c(c2cc1Cl)CCC3)NCC(O)c1ccccc1 (configuration not stated)	-	-	-	-	14	-	-	-	26
CCCN1CCc2c(sc(NC(=O)c3ccc(S(=O)(=O)N4CCN(C(=O)OCC)CC4)cc3)c2C(N)=O)C1	-	-	-	-	-	.	.	.	.
O=C(CCC(=O)N1CCSc2ccccc21)NC1CCCCC1	-	-	-	-	-	.	.	.	.
COc1ccc(Oc2nc(-c3ccccn3)ncc2OC)cc1	-	-	-	-	16	-	-	-	25
O=C(CSc1nnc(-c2cccs2)n1CC1CCCO1)c1cc2ccccc2o1 (configuration not stated)	-	-	-	-	13.8	-	30.7	-	17.2
Oc1c(Br)cc(/C=N/n2c(-c3ccccc3)n[nH]c2=S)c(O)c1Br	-	-	-	-	34.4	-	58.2	-	43.0
Cc1ccccc1C(=O)NCC(=O)OC(C)C(=O)NCc1ccco1 (configuration not stated)	-	.	-	.	.	.	.	.	.
O=C1c2ccccc2C(=O)c2c(NCCCN(CCO)CCO)cccc21	-	-	.	-	22.1	-	-	-	35.7
CCOCCc1nnc(NC(=O)CCS(=O)(=O)c2ccccc2)s1	-	-	-	-	12.4	-	-	-	14.4
COCC(C)NC(=O)c1cccc([N+](=O)[O-])c1 (configuration not stated)	-	-	-	-	-	.	.	.	.
COc1ccccc1/C=C/C(=O)OCC(=O)NC1CCCCCCC1	-	.	-	.	.	.	.	.	.
CCOC(=O)c1cnc2ccc(OC)cc2c1Nc1ccc(N2CCN(C)CC2)cc1	-	-	-	-	76.4	-	-	-	84.7
Cn1cc(-c2ccccc2C(=O)O)c(=O)c2cc(Cl)ccc21	-	-	-	-	13	-	27	-	18
COc1ccc(Nc2nc(N3CCCC3)c3ccccc3n2)cc1	-	-	-	-	19	-	-	-	35
O=C(CSc1nnc(NC(=O)c2ccccc2F)s1)NCc1ccc(F)cc1	-	-	-	-	37.9	-	61.2	-	44.3
O=C(Oc1ccc(C(=S)N2CCOCC2)cc1Br)c1cc(Cl)ccc1Cl	-	-	-	-	-	.	.	.	.
CCOc1ccc(NC(=O)CN(C)C(=O)/C=C/c2ccco2)cc1OCC	-	.	-	.	.	.	.	.	.
O=c1[nH]c(=S)[nH]c2nc(-c3cccs3)cc(C(F)(F)F)c12	-	-	-	-	13	-	-	-	15
Cc1c(C)c2cc(Cl)c(OCC(=O)NCCCn3ccnc3)cc2oc1=O	-	-	-	-	28	-	-	-	38
N#Cc1ccc(N)cc1OCCCN1CCCCC1	-	.	.	.	.	.	.	.	.
